Compound activity as filed in PubChem.
Most compounds without a hit are left out; they make up all but 4.8% or so of the library.
CSC inhib – cancer stem cell viability inhibitors, primary screen, luminescence; cancer stem cell-like cells viability; inhibition, % at 7.5 µM; 300,000 compounds, 1.1% hits; AID 2717, 2010; in the data active = inhibition above about 75%; tested in HMLE shEcad cells
WT yeast gro inh – growth inhibition of WT strain, primary screen, mitochondrial fusion inhibitor project, WT and mutant strains, chemical genetic; mitochondrial fusion phenotypic screen; inhibition, % at 10 µM; 190,000 compounds, 2.1% hits; in the data active = inhibition above about 58%; tested in S. cerevisiae
T cruzi repl – inhibitors of intracellular T. cruzi growth, primary screen, luminescence, NIH3T3 host cells; 300,000 compounds, 1.4% hits; T. cruzi beta-gal in NIH3T3, 90 h; inhibition, % (no concentration beside the values);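 active = mean inhibition across valid replicates above about 55%, limit read from the data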;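 also: signal also drops with host cell toxicity which is not excluded here; 0% = plate median of DMSO wells and 100% = zero luminescence signal; higher percent means less beta-gal luminescence so fewer parasites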
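Test system: β-gal T. cruzi (Tulahuen C4) inside NIH/3T3 cells / Quantity: 5,000 cells/well / Measured by: luminescence from GalScreen with 0.05% NP40, read after 60 min / Medium: DMEM plus 2% FBS / Measure: parasite load inhibition, % / Reagent: Tulahuen C4 trypomastigotes, 5000/well / Schedule: co-culture of at least 90 h after 3 h attachment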
Beta apoptosis – inhibitors of cytokine-induced beta cell apoptosis, primary screen, luminescence. INS-1E cytokine-induced death, ATP luminescence, 48 h; percent of positive-control rescue, neutral wells zero. protection from apoptosis, % (concentration not given with the values). 300,000 compounds, 0.8% hits. AID 435005, 2010;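 active = Every replicate reaches about 75%, or at least half do and their mean reaches it too, limit read from the data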;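 also: 0% = cytokine-treated negative control wells and 100% = positive control rescue; higher means more ATP so stronger rescue from cytokine killing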
Mot1-301 SUMO – yeast Mot1-301 growth rescue at high temperature, primary screen, SUMOylation pathway inhibitor project, S. cerevisiae, ATP luminescence, 38.5C. S. cerevisiae Mot1-301 growth rescue; percent above DMSO median, 100 means doubled. growth rescue, % at 18.8 µM. 320,000 compounds, 1% hits. AID 2716, 2010;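 active = every valid replicate shows activation above 250% relative to neutral control wells; inactive = the rest, any valid replicate at or below 250%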;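 also: OY570 slx delta 5 strain wells were the positive control but not used for scaling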
Efflux pump inh – inhibitors of Candida efflux pumps in yeast, primary screen, S. cerevisiae, Nile Red, multiplex; S. cerevisiae Candida pump triplex; inhibition, % at 10 µM; 330,000 compounds, 0.44% hits; AID 485275, 2010;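 active = plate passing quality check with inhibition over a set limit, or well fluorescence over plate mean plus 4 SD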;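 also: Nile Red retained in pooled yeast measured as flow cytometry median fluorescence; 0% = buffer negative control and 100% = Enniatin B positive control; higher means more Nile Red kept so more efflux inhibition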
* = called active by the depositor; . = no result shown.

SMILES	CSC inhib	WT yeast gro inh	T cruzi repl	Beta apoptosis	Mot1-301 SUMO	Efflux pump inh
COc1ccc(-c2cc3nc(C)cc(N4CC(C)CC(C)C4)n3n2)cc1 (stereo not given)	17.1	70.5*	.	-6.0	-8.1	0.5
Cc1c(Cl)cccc1NC(=O)CCCn1cnc([N+](=O)[O-])n1	.	14.3	56.0*	.	.	0.0
COCCNC(=O)COc1cccc2c1OC(C)(C)C2	-13.9	8.8	-3.1	-4.4	1.9	0.0
CC1=CN2C(=N)/C(=C/c3ccc([N+](=O)[O-])o3)C(=O)N=C2S1	3.4	85.9*	22.9	-5.8	127.6	2.4
CCN(CC)S(=O)(=O)c1cccc(NC(=O)c2cncc(Br)c2)c1	-2.1	23.9	12.8	-0.7	.	-0.1
Cc1ccc2nc(N(CCCN(C)C)C(=O)c3ccc(Br)s3)sc2c1	-0.8	90.2*	61.7*	-3.2	0.3	0.2
CSCCC(NC(=O)c1ccccc1Cl)C(=O)N1CCN(c2ccccn2)CC1 (stereo not given)	-16.9	.	-3.7	-0.2	3.1	3.5
COc1cc(-c2nc(-c3ccccc3)c(-c3cccs3)[nH]2)cc(OC)c1OC	78.0*	5.8	61.9*	40.7	9.9	0.3
O=C(N/N=C/c1cn(-c2ccccc2)nc1-c1ccc(F)cc1)c1ccc(Br)o1	31.1	-6.9	22.4	109.8*	19.4	0.1
Cc1sc2ncnc(N3CCN(S(=O)(=O)c4ccccc4)CC3)c2c1C	.	.	.	99.1*	8.1	-0.2
Cc1cc(=O)c(C(=O)Nc2ccc(N3CCOCC3)cc2N2CCOCC2)nn1-c1ccccc1Cl	-11.2	.	.	-1.0	-5.9	0.0
O=C1C(Cc2ccccc2)Nc2ncnc(N3CCc4ccccc4C3)c2N1Cc1ccc(Br)cc1 (stereo not given)	51.1	.	30.9	3.4	3.7	0.4
COCC(C)n1c(SCC(=O)Nc2ccc3c(c2)OCCO3)nc2ccccc2c1=O (stereo not given)	4.5	.	.	-1.7	166.3	0.9
Brc1ccc(C[n+]2ccccc2)cc1	-14.1	.	-19.8	-7.3	6.5	0.1
Cc1c(C(=O)O)sc2c1c(=O)n(Cc1ccccc1)c(=O)n2C	0.4	.	3.4	-3.3	-5.1	0.0
Clc1cccc(Cl)c1/C=C/c1nc2ccccc2[nH]1	-1.6	81.4*	38.6	12.9	21.0	0.8
O=C(N/N=C/c1ccccc1O)NC12CC3CC(CC(C3)C1)C2	36.7	.	6.2	6.9	-6.0	0.2
COc1cccc(/C=N/Nc2snc(SC)c2C#N)c1O	56.4	13.8	-17.1	100.7*	-13.7	-0.3
COc1c(C)cc(Br)cc1C(=O)NC(=S)NCc1ccco1	21.7	.	0.4	1.5	2.7	-0.1
CC(=O)c1cc(C#N)c(SCCC(C)C)nc1C	21.1	-3.4	31.4	2.2	6.7	0.0
C=CCNCCCOc1ccc(C(C)(C)c2ccccc2)cc1	50.6	50.6	10.0	-6.1	-0.8	0.1
CCCc1nnc(NC(=O)CCC(=O)N2CCN(S(=O)(=O)c3ccc(C)cc3)CC2)s1	-13.0	.	5.4	1.2	-6.1	0.0
CN(NC(=O)c1ccccc1F)c1ccc([N+](=O)[O-])cn1	8.1	.	-3.9	-3.9	-10.1	0.0
c1ccc(-c2csc(Nc3nc(N4CCOCC4)nc(N4CCOCC4)n3)n2)cc1	2.2	16.9	60.9*	-4.4	-11.9	-0.1
CC(C)Cn1c(N)c(C(=O)COC(=O)c2ccc3c(c2)OCCO3)c(=O)n(C)c1=O	3.6	2.2	30.6	19.1	-15.6	-0.1
O=C(NNc1ccccc1)C(=O)NNS(=O)(=O)c1ccc([N+](=O)[O-])cc1	92.5*	44.2	61.1*	-1.3	368.5*	-0.4
O=C(Cc1ccc(Cl)cc1)Nc1ccc(-c2cc3ccccc3oc2=O)c(Cl)c1	81.7*	28.1	52.6	24.6	13.2	0.6
O=C(NCc1ccco1)c1cc(-c2ccc3c(c2)OCO3)on1	82.0*	-8.9	-9.3	2.6	7.1	0.1
Cc1oc(-c2cccc(Cl)c2)nc1CN1CCCC(C(=O)NCCCN2CCOCC2)C1 (stereo not given)	-12.5	35.9	62.6*	1.4	-12.9	0.0
CN(Cc1cn(C)c2ccccc12)C(=S)Nc1cc(F)cc(F)c1	-4.5	21.8	-15.9	-0.3	-6.0	0.1
